# Screens deposited in PubChem by several laboratories.
# m5-HT2A agonist = mouse HTR2A agonism via beta-arrestin recruitment. CHO-K1 mHTR2A beta-arrestin complementation, luminescence; percent of 30 µM serotonin response. P35363. actives 0.66% (n = 360,000). activation, % at 7.6 µM;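 active means activation above a run cutoff, the mean activation of all tested compounds plus 3 SD, cut at about 14% in these data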;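 further: 0% = plate median of compound wells and 100% = 30 µM serotonin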
# MC4R barr agon = agonists of human melanocortin 4 receptor (MC4R) beta-arrestin | AID 540308 | U2OS MC4R beta-arrestin complementation, luminescence; percent of melanotan II response, DMSO zero | P32245 | activation, % at 8.9 µM | actives 0.98% (n = 360,000);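 active means activation above a per-plate cutoff, the mean activation of sample wells on that plate plus 3 SD, cut at about 8% in these data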
# Target sequence (P32245 whole entry, looked up): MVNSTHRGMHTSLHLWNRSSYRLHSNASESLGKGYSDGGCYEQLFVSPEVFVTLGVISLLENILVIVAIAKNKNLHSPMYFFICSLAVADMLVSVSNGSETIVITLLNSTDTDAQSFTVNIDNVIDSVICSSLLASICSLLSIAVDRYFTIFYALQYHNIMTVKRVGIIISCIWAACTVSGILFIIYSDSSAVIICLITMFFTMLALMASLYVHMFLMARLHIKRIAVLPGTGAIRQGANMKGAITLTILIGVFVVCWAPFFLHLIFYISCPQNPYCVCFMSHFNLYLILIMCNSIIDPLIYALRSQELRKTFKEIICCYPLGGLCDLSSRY
# ANO1 block = inhibitors of mouse TMEM16A calcium-activated chloride channel. HEK293 TMEM16A/YFP iodide influx fluorescence, ionomycin. actives 1.2% (n = 310,000). Q8BHY3. normalized B-score (activity score, 25-100; higher = stronger inhibition) at 10 µM;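 active means ratio plate-corrected score three or more library SD toward inhibition, starting fluorescence score within five deviations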;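 further: score derived from kinetic fluorescence span divided by baseline fluorescence per well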
# TMEM16A act = activators or potentiators of mouse TMEM16A chloride channel. Q8BHY3. HEK293 TMEM16A/YFP-H148Q/I152L, iodide quench fluorescence; active compounds read low. B-score at 10 µM. actives 0.3% (n = 340,000). AID 623877;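 active means fluorescence-ratio B-score plate-corrected deviation score at least 3 library SD below zero, with starting fluorescence score within 5 deviations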;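 further: channel opened by trigger with iodide after compound preincubation; score built on the fluorescence ratio of max minus min over baseline; more negative score means more quench and so TMEM16A activation or potentiation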
# MIN6 prolif = induces beta-cell replication in MIN6 cells; actives 0.29% (n = 330,000); proliferation, % at 10 µM; MIN6 cells proliferation, ATPlite luminescence, 48 h; cells starved in 0.2% serum; 100% = growth in 10% serum;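 active means compounds whose signal lies at least 3.5 SD above the mean of all wells on their plate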;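 further: 0% = DMSO-treated cells in low-serum medium and 100% = 10% serum control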
# MC4R antag cAMP = antagonists of human melanocortin 4 receptor (MC4R); inhibition, % at 6.5 µM; MC4R-expressing cells, MTII-stimulated cAMP, LANCE TR-FRET; actives 0.48% (n = 360,000); AID 540295;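 active means inhibition above its plate's cutoff, the mean of tested wells on that plate plus 3 SD, cut at about 29% in these data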;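 further: 0% = Melanotan II alone and 100% = Melanotan II plus saturating MCL0020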
#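 System: U2OS-MC4R stable cell line; Technique: Eu-cAMP/anti-cAMP TR-FRET, emission 671 nm; Repeats: single well per compound; Also added: Melanotan II; Dosing: one concentration, 6.5 µM nominal; Schedule: 30-min compound, 1-h challenge, 1-h detection, room temperature.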
# Numbers without * were called inactive; i = inactive; x = no result shown. A selection: hits, their analogues and other compounds. The true share with any hit is near 3.4%.
SMILES,m5-HT2A agonist,MC4R barr agon,ANO1 block,TMEM16A act,MIN6 prolif,MC4R antag cAMP
CCOc1ccc(-c2cc(C)[n+](CCO)c(-c3ccc(OCC)cc3)c2)cc1,7.6,-2.2,i,i,-6.1,4.1
O=C1CC2OCC=C3CN4CCC56c7ccccc7N1C5C2C3CC46O (stereo unspecified),3.5,0.3,x,x,x,1.7
C=CCN1C(=O)NC(=O)/C(=C\c2ccc(-c3ccccc3[N+](=O)[O-])o2)C1=O,0.1,0.2,i,i,-3.7,12.6
CCN(CC)S(=O)(=O)c1ccc(NN=C(C#N)C#N)cc1,0.5,0.6,100*,i,-4.6,-2.5
CC(C)(C)c1cc([N+](=O)[O-])cc(C(C)(C)C)c1O,x,x,100*,x,-6.0,x
COc1ccc(N2C(=O)NC(=O)/C(=C\c3ccc([N+](=O)[O-])s3)C2=O)cc1,1.5,-1.9,i,-6.4*,-5.6,19.5
Cc1ccc(N2C(=O)NC(=O)/C(=C\c3cc(C)n(-c4sc5c(c4C#N)CCCC5)c3C)C2=O)cc1,3.4,-1.6,25*,i,-3.2,-7.5
N#Cc1ncc(N=Cc2ccc(N(CCCl)CCCl)cc2)s1,1.3,-1.8,x,i,x,-1.2
CSc1ccc(C(=O)C2CCCN(Cc3cnc(SC)nc3)C2)cc1 (stereo unspecified),-2.7,0.7,25*,i,-0.9,6.7
COc1ccc(-[n+]2c(-c3ccccc3)cc(-c3ccccc3)cc2-c2ccccc2)cc1,x,x,100*,x,-7.7,x
C[C@H]1OC[C@@H](C[N+](C)(C)C)O1,4.4,0.8,i,-12.6*,-5.2,4.5
O=C(CCN1CC1)OCCOC(=O)CCN1CC1,6.0,-1.7,x,i,x,6.2
O=C1C2CC(CN3CCCCC23)C2CCCCN12 (stereo unspecified),-2.0,1.0,x,x,x,-5.5
O=C1NCN(c2ccccc2)C12CCN(C(c1ccccc1OC(F)(F)F)c1nnnn1-c1ccc3c(c1)OCCO3)CC2 (stereo unspecified),2.4,x,x,x,x,x
CCOc1ccc(-c2cc(C)[n+](CCc3ccc(OC)c(OC)c3)c(-c3ccc(OCC)cc3)c2)cc1,1.8,-0.2,25*,i,-5.2,6.1
CCOC(=O)c1c(C)n(Cc2ccccc2)c2ccc(OCC(O)Cn3nc(C)cc3C)cc12 (stereo unspecified),-2.9,1.2,100*,i,-3.8,14.1
N#CC(C#N)=NNc1ccc(-n2ccc(C(F)(F)F)n2)cc1,11.5,0.3,100*,-4.62*,-3.9,6.0
c1ccc2c(c1)-c1cccc3cccc-2c13,2.0,1.0,i,i,-4.2,11.6
C[C@]12CCC3C(C(=O)C[C@H]4C[C@@H](O)CC[C@]34C)C1CCC2=O (stereo partly specified),-0.3,-0.3,x,i,-1.4,2.2
CN1C2CNC(=O)CC1C1CCC2C1 (stereo unspecified),9.2,0.1,x,x,x,3.7
CCCCn1nnnc1C(CCSC)N1CCC(n2c(=O)[nH]c3ccccc32)CC1 (stereo unspecified),11.8,x,x,x,x,x
Cc1cc(-c2ccccc2)cc(-c2ccccc2)[n+]1CCc1ccccc1,-6.7,-0.5,25*,i,-8.2,2.7
CN[C@@H]1C[C@@H](c2ccc(Cl)c(Cl)c2)c2ccccc21,x,x,25*,x,-7.7,x
CSc1ncc(CN2CCCC(C(=O)c3ccccc3SC)C2)cn1 (stereo unspecified),1.1,-2.9,i,i,-1.4,-0.2
Cc1nc2cc([N+](=O)[O-])ccc2c(=O)n1-c1ccc(Br)cc1,2.8,-1.0,i,-13.4*,-4.4,-0.6
SMILES,m5-HT2A agonist,MC4R barr agon,ANO1 block,TMEM16A act,MIN6 prolif,MC4R antag cAMP
Cc1cc(Cl)ccc1OCC(=O)O,-0.6,-0.2,i,i,5.2,8.0
Cc1cc(C)n(-c2ccc(NN=C(C#N)C#N)cc2)n1,3.7,-0.5,i,i,-6.0,10.7
CC(C)[C@H]1C(=O)N2CCC[C@H]2[C@]2(O)O[C@](NC(=O)[C@@H]3C=C4c5cccc6[nH]cc(c56)C[C@H]4N(C)C3)(C(C)C)C(=O)N12,48.6*,-0.8,i,i,-6.2,-2.5
CC(NC(=O)N1CC1(C)C)c1ccccc1 (stereo unspecified),0.0,-1.5,x,i,x,-8.8
CC1OC(OC2CC(O)C3(CO)C4C(O)CC5(C)C(C6=CC(=O)OC6)CCC5(O)C4CCC3(O)C2)C(O)C(O)C1O (stereo unspecified),-1.4,16.1*,x,i,x,13.1
C[C@@H]1O[C@@H](O[C@H]2C[C@@H](O)[C@]3(CO)[C@H]4[C@H](O)C[C@]5(C)[C@@H](C6COC(=O)C6)CC[C@]5(O)[C@@H]4CC[C@]3(O)C2)[C@H](O)[C@H](O)[C@H]1O (stereo partly specified),9.1,23.9*,i,i,-2.8,6.3
Cc1cc(Cl)ccc1OC(C)C(=O)O (stereo unspecified),14.8*,0.5,i,i,-0.8,6.3
C[C@]12C[C@H](O)[C@@H](O)C[C@@H]1CC[C@@H]1[C@@H]2CC[C@]2(C)C(=O)CC[C@@H]12,1.7,1.0,x,x,x,-3.5
C=C(C=O)CC1CC(O)[C@]2(C)OC3CC4OC5C[C@]6(C)O[C@]7(C)CCC8OC9C[C@]%10(C)OC%11C(C)=CC(=O)OC%11CC%10OC9C[C@@H](C)C8OC7CC6O[C@]5(C)CC5OC5C4OC3CC2O1 (stereo partly specified),7.3,-1.9,i,-7.97*,-8.1,-14.2
CC(C)C[C@H]1C(=O)N2CCCC2[C@]2(O)O[C@](NC(=O)[C@@H]3C=C4c5cccc6[nH]cc(c56)CC4N(C)C3)(C(C)C)C(=O)N12 (stereo partly specified),29.9*,-0.4,i,i,-7.7,-0.9
CC(=O)OC1CC(OC2C(O)CC(OC3C(O)CC(OC4CCC5(C)C(CCC6C5CCC5(C)C(C7=CC(=O)OC7)CCC65O)C4)OC3C)OC2C)OC(C)C1OC1OC(CO)C(O)C(O)C1O (stereo unspecified),-0.1,33.0*,x,i,x,-4.7
O=[N+]([O-])c1ccc(-[n+]2c(-c3ccccc3)cc(-c3ccccc3)cc2-c2ccccc2)cc1,0.3,-2.1,i,i,-0.6,5.0
c1ccc2c(c1)[IH]c1ccccc1-2,2.9,-1.2,x,-5.78*,x,-11.8
O=C1NC(=O)N(Cc2ccco2)C(=O)/C1=C/c1ccc(-c2cccc([N+](=O)[O-])c2)o1,4.7,-0.6,i,i,-2.1,31.0*
COc1ccc(N2C(=O)NC(=O)/C(=C/c3ccc([N+](=O)[O-])s3)C2=O)cc1,-0.8,-2.9,i,i,-6.0,12.7
